In ChEMBL document CHEMBL1142436, “Design and synthesis of 4-substituted indolo[3,2-e][1,2,3]triazolo[1,5-a]pyrimidine derivatives with antitumor activity” (2008):

What was measured:
Type in all cases: functional
HL-60 = assay: Growth inhibition of human HL60 cells after 48 hrs; details: HL-60, 48 h
Outline: (§1)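 NCI ~60-line screen. Cells were grown in RPMI 1640 with 5% FBS and 2 mM L-glutamine and plated at 5000–40000 cells/well. After a 24 h preincubation, five drug concentrations from DMSO stocks were added for 48 h at 37 °C. Cells were TCA-fixed, stained with SRB and read at 515 nm. GI50 was taken from time-zero and control absorbances and reported as pGI50.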

KM12 = assay: Growth inhibition of human KM12 cells after 48 hrs; details: KM12, 48 h; outline: as §1
UACC-62 = assay: Growth inhibition of human UACC62 cells after 48 hrs; details: UACC-62, 48 h
Outline: (§2)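 NCI 60-line screen: cells in RPMI 1640 with 5% FBS and 2 mM L-glutamine, plated at 5000–40000 cells/well, grown 24 h (37 °C, 5% CO₂), then exposed to five 10-fold or ½-log dilutions (DMSO stock) for 48 h. Fixed with TCA (final 10% for adherent cells, 16% for suspension cells), then SRB stained with absorbance at 515 nm. GI50 from percentage growth relative to time-zero and control wells.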

SF-539 = assay: Growth inhibition of human SF539 cells after 48 hrs; details: SF-539, 48 h; outline: as §1
SF-295 = assay: Growth inhibition of human SF295 cells after 48 hrs; details: SF-295, 48 h; outline: as §1
SK-MEL-5 = assay: Growth inhibition of human SK-MEL5 cells after 48 hrs; details: SK-MEL-5, 48 h; outline: as §1
MOLT-4 = assay: Growth inhibition of human MOLT4 cells after 48 hrs; details: MOLT-4, 48 h; outline: as §1
NCI-H322M = assay: Growth inhibition of human NCI-H322M cells after 48 hrs; outline: as §1
RXF 393 = assay: Growth inhibition of human RXF393 cells after 48 hrs; details: RXF 393, 48 h; outline: as §1
SNB-19 = assay: Growth inhibition of human SNB19 cells after 48 hrs; details: SNB-19, 48 h; outline: as §2
CCRF-CEM = assay: Growth inhibition of human CCRF-CEM cells after 48 hrs; outline: as §1
OVCAR-5 = assay: Growth inhibition of human OVCAR5 cells after 48 hrs; details: OVCAR-5, 48 h; outline: as §1
Malme-3M = assay: Growth inhibition of human MALME3M cells after 48 hrs; outline: as §1
HCT-116 = assay: Growth inhibition of human HCT116 cells after 48 hrs; details: HCT-116, 48 h; outline: as §1
MDA-MB-231 = assay: Growth inhibition of human MDA-MB-231 cells after 48 hrs; details: MDA-MB-231, 48 h; outline: as §1
NCI-H23 = assay: Growth inhibition of human NCI-H23 cells after 48 hrs; details: Homo sapiens, NCI-H23, 48 h; outline: as §1
UACC-257 = assay: Growth inhibition of human UACC257 cells after 48 hrs; details: UACC-257, 48 h; outline: as §2
LOX IMVI = assay: Growth inhibition of human LOXIMVI cells after 48 hrs; outline: as §1
SF-268 = assay: Growth inhibition of human SF268 cells after 48 hrs; details: SF-268, 48 h; outline: as §1
A498 = assay: Growth inhibition of human A498 cells after 48 hrs; details: A498, 48 h; outline: as §1
M14 = assay: Growth inhibition of human M14 cells after 48 hrs; details: M14, 48 h; outline: as §1
DU-145 = assay: Growth inhibition of human DU145 cells after 48 hrs; details: DU-145, 48 h; outline: as §1
TK-10 = assay: Growth inhibition of human TK10 cells after 48 hrs; details: TK-10, 48 h; outline: as §2
NCI-H226 = assay: Growth inhibition of human NCI-H226 cells after 48 hrs; details: NCI-H226, 48 h; outline: as §1
MCF7 = assay: Growth inhibition of human MCF7 cells after 48 hrs; details: MCF7, 48 h; outline: as §1
OVCAR-8 = assay: Growth inhibition of human OVCAR8 cells after 48 hrs; details: OVCAR-8, 48 h; outline: as §1
U-251 = assay: Growth inhibition of human U251 cells after 48 hrs; details: U-251, 48 h; outline: as §2
CAKI-1 = assay: Growth inhibition of human CAKI1 cells after 48 hrs; details: CAKI-1, 48 h; outline: as §1
RPMI-8226 = assay: Growth inhibition of human RPMI8226 cells after 48 hrs; details: RPMI-8226, 48 h; outline: as §1
IGROV-1 = assay: Growth inhibition of human IGROV1 cells after 48 hrs; details: IGROV-1, 48 h; outline: as §1
NCI-H522 = assay: Growth inhibition of human NCI-H522 cells after 48 hrs; details: NCI-H522, 48 h; outline: as §1
[1] = read-out: Log LC50 (the source's name) (converted)

Cn1c2ccccc2c2c(=O)n(CCCC(=O)NCC(=O)N(C(=O)NC3CCCCC3)C3CCCCC3)c3c(-c4ccccc4)nnn3c21
GI50 (HL-60): 2.88 µM | LC50 (HL-60): > 100 µM | TGI (HL-60; read-out: pTGI (converted)): 8.32 µM | GI50 (KM12): 31.6 µM | LC50 (KM12): > 100 µM | TGI (KM12; read-out: pTGI (converted)): > 100 µM | GI50 (UACC-62): 25.7 µM | LC50 (UACC-62): > 100 µM | TGI (UACC-62; read-out: pTGI (converted)): > 100 µM | LC50 (concentration killing 50% of cells) (SF-539): > 100 µM | TGI (SF-539; read-out: pTGI (converted)): 57.5 µM | GI50 (SF-295): > 100 µM | LC50 (SF-295): > 100 µM | TGI (SF-295; read-out: pTGI (converted)): > 100 µM | GI50 (SK-MEL-5): 6.03 µM | LC50 (SK-MEL-5): > 100 µM | TGI (SK-MEL-5; read-out: pTGI (converted)): 31.6 µM | GI50 (MOLT-4): 14.5 µM | LC50 (MOLT-4): > 100 µM | TGI (MOLT-4; read-out: pTGI (converted)): > 100 µM | GI50 (NCI-H322M): > 100 µM | LC50 (NCI-H322M): > 100 µM | TGI (NCI-H322M; read-out: pTGI (converted)): > 100 µM | GI50 (RXF 393): 11 µM | LC50 (RXF 393): > 100 µM | TGI (RXF 393; read-out: pTGI (converted)): 37.2 µM | LC50 (SNB-19): > 100 µM | TGI (SNB-19; read-out: pTGI (converted)): > 100 µM | GI50 (CCRF-CEM): 8.32 µM | LC50 (CCRF-CEM): > 100 µM | TGI (CCRF-CEM; read-out: pTGI (converted)): 57.5 µM | GI50 (OVCAR-5): 15.5 µM | LC50 (concentration killing 50% of cells) (OVCAR-5): 69.2 µM | TGI (OVCAR-5; read-out: pTGI (converted)): 32.4 µM | GI50 (Malme-3M): 46.8 µM | LC50 (Malme-3M): > 100 µM | TGI (Malme-3M; read-out: pTGI (converted)): > 100 µM | GI50 (HCT-116): 14.1 µM | LC50 (HCT-116): > 100 µM | TGI (HCT-116; read-out: pTGI (converted)): 42.7 µM | GI50 (MDA-MB-231): 12.3 µM | LC50 (concentration killing 50% of cells) (MDA-MB-231): > 100 µM | TGI (MDA-MB-231; read-out: pTGI (converted)): 38 µM | GI50 (NCI-H23): 15.5 µM | CC50 (NCI-H23; [1]): 69.2 µM | TGI (NCI-H23; read-out: pTGI (converted)): 33.1 µM | GI50 (UACC-257): 66.1 µM | LC50 (UACC-257): > 100 µM | TGI (UACC-257; read-out: pTGI (converted)): > 100 µM | GI50 (LOX IMVI): 13.2 µM | LC50 (lethal concentration, 50% cell kill) (LOX IMVI): > 100 µM | TGI (LOX IMVI; read-out: pTGI (converted)): 97.7 µM | GI50 (SF-268): 15.1 µM | CC50 (SF-268; [1]): > 100 µM | TGI (SF-268; read-out: pTGI (converted)): > 100 µM | GI50 (A498): 30.9 µM | CC50 (A498; [1]): > 100 µM | TGI (A498; read-out: pTGI (converted)): > 100 µM | GI50 (M14): 30.9 µM | LC50 (M14): > 100 µM | TGI (M14; read-out: pTGI (converted)): > 100 µM | GI50 (DU-145): 18.6 µM | LC50 (DU-145): > 100 µM | TGI (DU-145; read-out: pTGI (converted)): > 100 µM | GI50 (TK-10): > 100 µM | LC50 (TK-10): > 100 µM | TGI (TK-10; read-out: pTGI (converted)): > 100 µM | GI50 (NCI-H226): 39.8 µM | CC50 (NCI-H226; [1]): > 100 µM | TGI (NCI-H226; read-out: pTGI): > 100 µM | GI50 (MCF7): 3.63 µM | LC50 (MCF7): > 100 µM | TGI (MCF7; read-out: pTGI (converted)): > 100 µM | LC50 (OVCAR-8): > 100 µM | GI50 (U-251): 12.3 µM | LC50 (U-251): > 100 µM | TGI (U-251; read-out: pTGI (converted)): 38 µM | GI50 (CAKI-1): 32.4 µM | LC50 (concentration killing 50% of cells) (CAKI-1): > 100 µM | TGI (CAKI-1; read-out: pTGI (converted)): 37.2 µM | GI50 (RPMI-8226): 4.27 µM | LC50 (RPMI-8226): 97.7 µM | TGI (RPMI-8226; read-out: pTGI (converted)): 21.4 µM | GI50 (IGROV-1): 2.82 µM | LC50 (IGROV-1): > 100 µM | TGI (IGROV-1; read-out: pTGI (converted)): 33.1 µM | GI50 (NCI-H522): 15.8 µM | LC50 (NCI-H522): > 100 µM | TGI (NCI-H522; read-out: pTGI (converted)): 81.3 µM
